The test system of test [1] is Plasmodium falciparum. Put plainly: In vitro antimalarial activity against Plasmodium falciparum D6. Type of test: functional, organism-based.
For test [2], the system named is Plasmodium falciparum. In words: In vitro antimalarial activity against Plasmodium falciparum W-2. Type of test: functional, organism-based.
Test [3] deals with Mus musculus. Put plainly: In vivo antimalarial activity against Plasmodium berghei. Activity expressed as ED90. Type of test: functional. The procedure, abridged:
(§1)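 Mice infected with drug-sensitive N strain of P. berghei; compound given subcutaneously as a single daily dose for 4 days. ED50 and ED90 reported in mg/kg.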

Test [4] has as its system Mus musculus. Put plainly: In vivo antimalarial activity against Plasmodium berghei. Activity expressed as ED50. Type of test: functional. The procedure, abridged:
as §1

In brackets after ≈: the same amount, converted by molar mass.

The results in this text go back to ChEMBL document CHEMBL1128239, “Structure-activity relationships of lactone ring-opened analogs of the antimalarial 1,2,4-trioxane artemisinin” (J Med Chem, 1995).

Broadly, the IC50 is the concentration needed to halve the response being measured. On to `CO[C@H]1O[C@@]2(C)CC[C@H]3CCC[C@@H](CCOCc4ccccn4)[C@]31OO2`, for which the IC50 amounted to 18 ng/mL (≈ 0.0495 µM) in test [1] and 7 ng/mL (≈ 0.0193 µM) in test [2].
What is called ED50 is the dose that gives a 50% effect, or the effect in half of the subjects. Read a high ED50 as a need for a large dose. Compound `CO[C@H]1O[C@@]2(C)CC[C@H]3CCC[C@@H](CCOCc4ccc(F)cc4)[C@]31OO2` showed an ED90 in test [3] of 13.5 mg/kg. Also, the IC50 turned out to be 3 ng/mL (≈ 0.00789 µM) in test [1] and 4.5 ng/mL (≈ 0.0118 µM) in test [2]. The compound also showed an ED50 in test [4] of 7.6 mg/kg.
The compound `CO[C@H]1O[C@@]2(C)CC[C@H]3CCC[C@@H](CCOCc4cc[n+](C)cc4)[C@]31OO2.[I-]` gave an IC50 in test [2] of 85 ng/mL.
In the case of `CO[C@H]1O[C@@]2(C)CC[C@H]3CCC[C@@H](CCOCc4ccccc4)[C@]31OO2`, the concentration for half-maximal inhibition (IC50) in test [1] was 8 ng/mL (≈ 0.0221 µM); in test [2], 3 ng/mL (≈ 0.00828 µM).
Turning to `CO[C@H]1O[C@@]2(C)CC[C@H]3CCC[C@@H](CCOCc4ccncc4)[C@]31OO2`, the IC50 was 10 ng/mL (≈ 0.0275 µM) in test [1] and 7.5 ng/mL (≈ 0.0206 µM) in test [2].
Taken in the same sequence, the figures for `CO[C@H]1O[C@@]2(C)CC[C@H]3CCC[C@@H](CCOCc4ccc(-c5ccccc5)cc4)[C@]31OO2` were 6 ng/mL (≈ 0.0137 µM) and 6 ng/mL (≈ 0.0137 µM).
Turning to `C[C@H]1[C@H](OC(=O)CCC(=O)[O-])O[C@@H]2O[C@@]3(C)CC[C@H]4[C@H](C)CC[C@@H]1[C@@]24OO3.[Na+]` [SODIUM ARESUNATE], the ED90 in test [3] worked out at 4.9 mg/kg. The compound further returned an ED50 in test [4] of 1.5 mg/kg.
